Measured values collected from several papers.
Target: TGF-beta receptor type-2 (TGFBR2, Homo sapiens, UniProt P37173)

SMILES | observed | mode | technique | concentration | quantity | value
O=C(Nc1cnn(-c2csc(C(=O)NC3COC3)c2)c1)Nc1ccccc1Cl | enzyme activity | inhibitor | – | 5 µM | remaining activity | 113%
CN1CC(Oc2cnc(C#N)cc2-c2ccn3nc(NC(=O)C4CC4)cc3c2)C1 | enzyme activity | inhibitor | – | 1 µM | inhibition | 11%
C[C@@H](c1cccc(C#N)c1)n1cc(Cl)cc(C(N)=O)c1=N | cell-free assay | – | competition with immobilised ligand | 1 µM | remaining binding | 100%
O=C1Nc2ccc(Cl)cc2C1=Cc1cc(Cl)c(O)c(Cl)c1 | cell-free assay | – | – | 0.5 µM | remaining signal | 94.9%
CC(C)(O)[C@H]1CC[C@H](Nc2ccc3ncc(-c4cccc(C(F)(F)F)c4)n3n2)CC1 | enzyme activity | inhibitor | – | 1 µM | remaining activity | 73.8%
CNCc1ccccc1-c1csc([C@@H](C)Nc2nc(C)nc3cc(OC)c(OC)cc23)c1 | cell-free assay | – | competition with immobilised ligand | 1 µM | remaining binding | 91%
CC(C)(C)c1nc2c(s1)c1nc(N)ncc1c1ccc(NS(=O)(=O)c3c(F)cccc3F)c(F)c12 | enzyme activity | inhibitor | radiometric | 1 µM | remaining activity | 81%
Cc1nc(N2CC[C@@H](O)C2)ncc1-c1cc(C(F)(F)F)cc2[nH]ncc12 | cell-free assay | – | competition with immobilised ligand | 1 µM | remaining binding | 99%
N#CCCc1ccc2c(c1)-c1[nH]c3ccc([N+](=O)[O-])cc3c1CC(=O)N2 | cell-free assay | – | – | 0.5 µM | remaining signal | 10.1%
O=C(Nc1cnn(-c2csc(C(=O)NC3COC3)c2)c1)Nc1c(F)cccc1Cl | enzyme activity | inhibitor | – | 5 µM | remaining activity | 82.6%
c1ccc(-c2[nH]ncc2-c2ccnc3ccccc23)nc1 | cell-free assay | – | – | 0.5 µM | remaining signal | 109%
Cc1ccc(C(=O)Nc2ccc(CN3CCN(C)CC3)c(C(F)(F)F)c2)cc1C#Cc1cnc2cccnn12 | cell-free assay | – | – | 23.5 nM | remaining signal | 76%
